Ecoli WT expand = blocks growth of wild type E. coli BW25113 | OD600 absorbance | growth inhibition, % at 100 µM | 98,000 tested, 0.15% active;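 active means growth inhibition above about 50% at one test dose, limit read from the data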;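 further: growth measured after 20 h incubation at 37 °C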
H69AR inhibit = growth inhibitors of human H69AR lung tumor cells; H69AR lung tumor viability, ATP luminescence, 72 h; hits give low values; viability, % at 10 µM; 85,000 tested, 6% active;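 active means viability at or below 40%; inactive means viability above 40%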;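 further: multidrug resistant small cell line overexpressing MRP-1 efflux transporter; 100% = mean luminescence of untreated control wells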
Jurkat viability = reduces viability or proliferation of Jurkat cells; Jurkat E6.1 viability, ATP luminescence, 48 h; inhibition, % at 4 µM; 56,000 tested, 1.2% active; AID 463;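 active means inhibition above the mean inhibition of all tested compounds plus 3 SD, cut at about 28% in these data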
HUVEC prolif 384 = blocks proliferation of human endothelial cells; AID 648; HUVEC proliferation, CellTiter-Glo luminescence, 72 h; hits give low values; 86,000 tested, 1.1% active; viability, % at 10 µM (by protocol);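 active means viability at or below 30%; inactive means viability above 30%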;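 further: 100% = median luminescence of DMSO-only cell control wells on each plate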
Ecoli tolC = blocks growth of E. coli BW25113 tolC mutant. OD615. growth inhibition, % at 10 µM (by protocol). 65,000 tested, 2.2% active;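 active means growth inhibition at or above a cutoff equal to the mean over every tested compound plus 3 SD, cut at about 60% in these data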;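 further: growth measured after 20 h incubation at 37 °C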
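Assay system: tolC-deleted E. coli BW25113. Medium: kanamycin-containing LB broth (50 µg/mL). Dosing: 10 µM final, single dose. Timing: bacterial growth with compound for 20 h at 37 °C. Detection: A615 absorbance measurement. Read-out basis: growth inhibition in percent.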
Lung fibro prol = blocks proliferation of human lung fibroblasts; LL 47 human lung fibroblast viability, ATP luminescence; hits give low values; viability, % at 10 µM; 85,000 tested, 1.1% active;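 active means viability at or below 50% in the single dose screen; inactive means viability above 50%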;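 further: compound exposure lasted 72 h before the ATP readout; 100% = median luminescence of untreated cell-only wells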
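Test system: LL 47 human lung fibroblasts / Quantity: 1,150 cells in each well / Medium: IMEM growth medium with 15% fetal bovine serum / Incubation: 72 h compound exposure at 37 °C after overnight plating / Detection: CellTiter-Glo luminescence measuring cellular ATP / Read-out: % viability versus median cells-only luminescence / Benchmarks: cell-only wells, no compound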
The depositor's hits bear a star; nt = no result shown. In the library only some 6.4% were active in any assay of this set; here they are far more common.

SMILES	Ecoli WT expand	H69AR inhibit	Jurkat viability	HUVEC prolif 384	Ecoli tolC	Lung fibro prol
Cc1ccc(-c2nc3cccnc3o2)cc1NC(=O)COc1ccc(C(C)(C)C)cc1	5	44	nt	18*	nt	82
O=C(CSc1nc(-c2ccco2)cc(C(F)(F)F)n1)Nc1cccnc1	-7	21*	26	69	7	85
CCOC(=O)N1CCN(C(=O)c2ccc3c(=O)n(CCc4ccccc4)c(=S)[nH]c3c2)CC1	-8	10*	-6	44	-17	76
CC(C)(C)c1ccc(CN2N=Nc3ccccc3S2(=O)=O)cc1	13	0.7*	nt	9.6*	nt	17*
Cc1c(Cl)cccc1NC(=O)C1NC(=O)CC1c1ccccc1 (configuration not stated)	-1	106	nt	106	nt	103
O=C(O)c1ccc(CNCc2c(Cl)cccc2Cl)cc1	0	nt	nt	nt	nt	nt
Cc1ccc(C(=O)COC(=O)c2ccccc2N2C(=O)C3C4CCC(C4)C3C2=O)cc1C (configuration not stated)	-4	nt	nt	nt	nt	nt
O=c1[nH]c2cc3c(cc2cc1CN(CC1CCCO1)S(=O)(=O)c1ccc(Cl)cc1)OCCO3 (configuration not stated)	-1	12*	0	74	-12	95
CSc1nnc2c3cc(F)ccc3n(Cc3ccccc3)c2n1	nt	33*	3	56	-21	81
Cc1cccn2c(=O)c3cc(C#N)c(=NC(=O)c4ccncc4)n(Cc4ccco4)c3nc12	nt	62	3	86	10	94
CCC(C)C(NC(=O)C(C)NC(=O)CNC(=O)CNC(=O)OCc1ccccc1)C(=O)OC (configuration not stated)	nt	101	nt	94	nt	100
c1cncc(-c2nnc(-c3cccnc3)nn2)c1	6	3.7*	7	3.9*	-23	59
CCOC(=O)C(NC(=O)CCC(=O)Nc1ccc(S(N)(=O)=O)cc1)C(O)c1ccccc1 (configuration not stated)	1	32*	-2	99	-9	nt
CN1CCN(C2=Cc3ccc(Cl)cc3Sc3ccc(F)cc32)CC1	nt	21*	nt	3.8*	nt	94
Cc1ccccc1Cn1cc(NC(=O)c2nc3ncccn3n2)cn1	-2	93	nt	77	nt	96
Cc1ccc(-c2csc3ncnc(NCCN4CCOCC4)c23)cc1	6	27*	nt	93	nt	91
O=C(Cn1nc(Cl)nc1Cl)c1ccc2c(c1)OCCO2	61*	38*	-6	83	-16	96
CC(C)c1ccc(N(CC(=O)NCCSC(C)(C)C)S(C)(=O)=O)cc1	4	70	nt	105	nt	102
CCN(CC)c1ccc(N2C(=O)/C(=C/c3cccnc3)SC2=S)cc1	-18	nt	nt	nt	nt	nt
N#CCCCN1C(=O)C(O)(CC(=O)c2ccc3c(c2)OCCO3)c2ccccc21 (configuration not stated)	-5	92	-4	94	7	103
Cc1cc(-n2[nH]c(C)c(C)c2=O)nc(-c2ccccc2O)n1	nt	16*	4	76	8	66
O=C(NCCc1ccccc1)c1ccccc1NS(=O)(=O)N1CCCC1	2	83	-9	93	24	97
O=C(Nc1cccc(-c2cnc3ccccc3n2)c1)c1cccc(NC(=O)c2ccco2)c1	-1	8.1*	nt	17*	nt	35*
CC1CCN(c2c(NCc3ccc(C(=O)N4c5ccccc5CC4C)cc3)c(=O)c2=O)CC1 (configuration not stated)	-1	34*	0	86	47	92
Cc1onc(-c2ccccc2)c1C(=O)OCC(=O)c1ccccc1	1	92	-6	109	71*	108
SMILES	Ecoli WT expand	H69AR inhibit	Jurkat viability	HUVEC prolif 384	Ecoli tolC	Lung fibro prol
O=C(NNC(=O)C1CCCO1)c1ccc(Cl)cc1 (configuration not stated)	-2	nt	nt	nt	nt	nt
O=C1c2ccccc2C(=O)c2c1oc(C(F)(F)F)c2C(=O)c1ccccc1	-8	0.7*	nt	3.5*	nt	3.1*
O=C(NCc1ccc(F)cc1)C1CCC(=O)N1C1CCCCC1 (configuration not stated)	7	90	-2	92	2	99
Cc1ccccc1-c1nnc(SCCOc2ccc3c(C)cc(=O)oc3c2)o1	-16	nt	nt	nt	nt	nt
O=C(/C=C/c1ccc(Br)cc1)NC(=S)NNC(=O)c1ccco1	nt	36*	nt	61	nt	73
CC(=O)Oc1ccc2c(C)cc(=O)oc2c1	18	96	nt	104	nt	110
Cn1cc(SCC(=O)O)c2ccccc21	-9	72	nt	97	nt	101
CCC(C)c1ccc(NC(=O)C2CCCN(c3ncccn3)C2)cc1 (configuration not stated)	2	nt	61*	nt	58	nt
O=C(NCc1ccncc1)Nc1ccc(F)cc1	16	97	-2	121	-14	102
COc1ccc2sc(N3C(=O)C4CC=C(C)CC4C3=O)nc2c1 (configuration not stated)	6	87	7	99	-2	101
COc1cccc(NC(=O)c2nnn(CCc3ccccc3)c2N)c1	6	32*	6	59	12	86
COc1cccc(/C=N/Nc2snc(SC)c2C#N)c1O	nt	20*	nt	61	nt	68
CCC(C)(C)NC(=O)C(c1ccco1)N(C(=O)c1csnn1)c1cccc(F)c1 (configuration not stated)	-3	96	4	93	2	99
O=C1C2C3C=CC(C3=C(c3ccccc3)c3ccccc3)C2C(=O)N1Cc1ccccc1 (configuration not stated)	-12	97	nt	83	nt	95
O=c1c2ccccc2nc2n1CCCCN2	9	89	-4	98	10	101
Nc1ccc(C(=O)n2c3ccccc3c3ccccc32)cc1	nt	19*	nt	45	nt	50*
C=CCn1c(SCc2c(C)noc2C)nnc1C1COc2ccccc2O1 (configuration not stated)	-13	94	0	82	34	86
Cc1cnc(C(=O)Nc2ccc(N3CCN(C(=O)OC(C)(C)C)CC3)cc2)cn1	-2	28*	2	72	-12	60
Cc1cc(C(=O)CSc2nc3ccccc3o2)c(C)n1C1CC1	-6	99	-3	92	76*	100
Cc1nn(-c2ccccc2)c2[nH]c(=O)c(CNCc3ccc4c(c3)OCO4)cc12	2	92	-5	91	93*	88
CCCN(CCC)S(=O)(=O)c1ccc(C(=O)Nc2nnc(-c3cccc(OC)c3)o2)cc1	nt	16*	10	1.7*	100*	12*
